SMILES strings stand for the structures. Converted amounts (≈) assume the structure as drawn. Bounds are passed on as bounds.

As a reminder, the MFC is the lowest tested concentration that kills the fungus rather than only halting it. Broadly, the MIC is the lowest concentration that inhibits growth of the organism. What is called MIC50 is the lowest concentration that inhibits either 50% of growth or 50% of the strains tested, depending on the study. Broadly, the MIC90 is the lowest concentration that inhibits either 90% of growth or 90% of the strains tested, depending on the study.

Test [1] has as its system Candida albicans. As to the kind of experiment: Antifungal activity against Candida albicans ATCC 10261 at 35 degC after 48 to 96 hrs by broth microdilution test. The format is functional. A digest of the protocol: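 Minimal fungicidal concentration for Candida. […] MFC is the lowest concentration allowing fewer than two colonies (99% killing).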
In general terms: Broth dilution looks for growth in wells or tubes with falling amounts of substance.

The subject of another test is Candida parapsilosis. As to the kind of experiment: Antifungal activity against Candida parapsilosis ATCC 22019 at 35 degC after 48 hrs by broth microdilution test. The format is functional. The method, boiled down: (§1)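 Broth microdilution per NCCLS M27-A2. Stocks in 100% DMSO, diluted in RPMI 1640 with 0.165 M MOPS at pH 7.0; final range 0.25–128 µg/mL. Inoculum 1000–5000 cells/mL from SDA subcultures. […] C. parapsilosis ATCC22019 served as QC strain.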

Test [2] has as its system Candida albicans. As to the kind of experiment: Antifungal activity against Candida albicans ATCC 10261 at 35 degC after 48 hrs by broth microdilution test. The format is functional. A digest of the protocol:
as §1

In test [3] the test system is Arthrodermataceae. Description: Antifungal activity against dermatophytes at 28 degC after 48 to 96 hrs by broth microdilution test.
Test [4] concerns Arthrodermataceae. Description: Antifungal activity against dermatophytes at 28 degC after 5 days by broth microdilution test.
In test [5] the test system is Arthrodermataceae. As to the kind of experiment: Antifungal activity against dermatophytes at 28 degC after 7 days by broth microdilution test. It is filed as functional. Particulars: 168 h. A digest of the protocol: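 Ten clinical isolates (two M. canis, five M. gypseum, three T. mentagrophytes) tested by NCCLS M38-A broth microdilution in MOPS-buffered RPMI 1640, pH 7.0, over 0.25–128 µg/mL. Conidial/hyphal suspension from PDA slants (28 °C, 7 days) adjusted to 65–70% transmittance at OD530, then diluted 1:50.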

The mark [6] stands for this setting: Candida albicans, ATCC 10261, read-out: MFC.
Where [7] appears, read: Lodderomyces parapsilosis, ATCC 22019, 48 h, read-out: MFC.
Where [8] appears, read: Lodderomyces parapsilosis, ATCC 22019, 48 h, read-out: MIC.
[9] abbreviates: Candida albicans, ATCC 10261, 48 h, read-out: MIC.
Where [10] appears, read: Candida albicans, ATCC 10261, 48 h, read-out: MIC50.
The mark [11] stands for this setting: Candida albicans, ATCC 10261, 48 h, read-out: MIC90.

Turning to `Cc1ccc(C(CCn2ccnc2)Oc2c(Cl)cccc2Cl)cc1` (stereo not given), the MFC50 in the test on Candida albicans [1] worked out at 32 µg/mL (≈ 88.6 µM). This compound showed an MFC90 against Candida albicans [1] of 128 µg/mL (≈ 354 µM). Also, the MFC was 62.9 µg/mL (≈ 174 µM) in the test with Candida albicans [1] (setting [6]) and 16 µg/mL (≈ 44.3 µM) in the test on Candida parapsilosis (setting [7]). Also, the MIC in the test on Candida parapsilosis (setting [8]) turned out to be 1 µg/mL (≈ 2.77 µM); in the test on Candida albicans [2] (setting [9]), 42 µg/mL (≈ 116 µM). Further, the MIC50 in the test with Candida albicans [2] (setting [10]) came out at 8 µg/mL (≈ 22.1 µM). The MIC90 in the test with Candida albicans [2] (setting [11]) stood at 128 µg/mL (≈ 354 µM).

Turning to `Cc1ccc(C(CCn2ccnc2)Oc2ccc(Cl)cc2C)cc1` (stereo not given), in the test with Candida albicans [1], the MFC50 was 64 µg/mL (≈ 188 µM). This compound gave an MFC90 in the test with Candida albicans [1] of 64 µg/mL (≈ 188 µM). The MFC is 58 µg/mL (≈ 170 µM) in the test with Candida albicans [1] (setting [6]) and 16 µg/mL (≈ 46.9 µM) in the test with Candida parapsilosis (setting [7]). In addition, the MIC stood at 4 µg/mL (≈ 11.7 µM) in the test on Candida parapsilosis (setting [8]) and 16 µg/mL (≈ 46.9 µM) with Candida albicans [2] (setting [9]). The MIC50 in the test with Candida albicans [2] (setting [10]) was 16 µg/mL (≈ 46.9 µM). The MIC90 in the test on Candida albicans [2] (setting [11]) worked out at 16 µg/mL (≈ 46.9 µM).

The compound `O=[N+]([O-])O.c1ccc(C(OCCn2ccnc2)c2ccccc2)cc1` gave an MFC50 in the test with Candida albicans [1] of 128 µg/mL. The same compound showed an MFC90 against Candida albicans [1] of more than 256 µg/mL. Also, the MFC was 230 µg/mL with Candida albicans [1] (setting [6]) and 64 µg/mL in the test on Candida parapsilosis (setting [7]). Moreover, the results for the MIC with Candida parapsilosis (setting [8]) and with Candida albicans [2] (setting [9]) were 32 µg/mL and 78.1 µg/mL, respectively. Moreover, the MIC50 in the test on Candida albicans [2] (setting [10]) amounted to 64 µg/mL. In the test with Candida albicans [2] (setting [11]), the MIC90 came to 128 µg/mL.

As to `Clc1ccc(C(OCCn2ccnc2)c2ccc(Cl)cc2Cl)c(Cl)c1`, in the test on Candida albicans [1], the MFC50 was more than 128 µg/mL. Also, the MFC90 with Candida albicans [1] was more than 128 µg/mL. For the same compound, the values for the MFC with Candida albicans [1] (setting [6]) and in the test with Candida parapsilosis (setting [7]) were more than 128 µg/mL and 64 µg/mL (≈ 154 µM), respectively. In addition, the values for the MIC with Candida parapsilosis (setting [8]) and in the test on Candida albicans [2] (setting [9]) were 32 µg/mL (≈ 76.9 µM) and more than 128 µg/mL, respectively. In addition, the MIC50 with Candida albicans [2] (setting [10]) is more than 128 µg/mL. Further, in the test with Candida albicans [2] (setting [11]), the MIC90 is more than 128 µg/mL.

Consider `Clc1ccc(OC(CCn2ccnc2)c2ccccc2)c(Cl)c1` (single isomer, unassigned; (-)), for which, in the test on Candida albicans [1], the MFC turned out to be 28.6 µg/mL (≈ 82.4 µM), the MFC50 amounted to 32 µg/mL (≈ 92.2 µM) and the MFC90 came to 32 µg/mL (≈ 92.2 µM). Moreover, in the test on Candida parapsilosis, the MFC came out at 8 µg/mL (≈ 23 µM) and the MIC came out at 1 µg/mL (≈ 2.88 µM). In the test on Candida albicans [2], this compound registered an MIC of 11.8 µg/mL (≈ 34 µM) and an MIC90 of 16 µg/mL (≈ 46.1 µM).

Regarding `Cc1ccc(OC(CCn2ccnc2)c2ccccc2)cc1` (single isomer, unassigned; (-)), in the test on Candida albicans [1], the MFC was 51.4 µg/mL (≈ 176 µM), the MFC50 turned out to be 64 µg/mL (≈ 219 µM) and the MFC90 was 64 µg/mL (≈ 219 µM). Also, in the test on Candida parapsilosis, the MIC is 2 µg/mL (≈ 6.84 µM). In the test with Candida albicans [2], this compound showed an MIC of 28.3 µg/mL (≈ 96.8 µM), an MIC50 of 16 µg/mL (≈ 54.7 µM) and an MIC90 of 64 µg/mL (≈ 219 µM).

In the test with Candida albicans [1], `Clc1ccc(OC(CCn2ccnc2)c2ccccc2)c(Cl)c1` (stereo in doubt; (+)-14a) showed a minimal fungicidal concentration (MFC) of 7.4 µg/mL (≈ 21.3 µM) and an MFC90 of 8 µg/mL (≈ 23 µM). In the test on Candida parapsilosis, this compound had an MFC of 4 µg/mL (≈ 11.5 µM) and an MIC of 0.5 µg/mL (≈ 1.44 µM). In the test with Candida albicans [2], this compound returned an MIC of 3.2 µg/mL (≈ 9.22 µM), an MIC50 of 4 µg/mL (≈ 11.5 µM) and an MIC90 of 4 µg/mL (≈ 11.5 µM).

In turn, `CNCCC(Oc1ccc(C(F)(F)F)cc1)c1ccccc1` (stereo not given) [FLUOXETINE] yielded an MFC50 with Arthrodermataceae [3] of 64 µg/mL (≈ 207 µM). The MFC90 in the test on Arthrodermataceae [4] was found to be 64 µg/mL (≈ 207 µM). The MFC against Arthrodermataceae [4] (Arthrodermataceae) was 64 µg/mL (≈ 207 µM). Further, in the test with Arthrodermataceae [5], the MIC amounted to 45 µg/mL (≈ 145 µM), the MIC50 came out at 32 µg/mL (≈ 103 µM) and the MIC90 came to 64 µg/mL (≈ 207 µM).

`Cc1ccc(C(CCn2ccnc2)Oc2ccc(C(C)C)cc2)cc1` (stereo not given): the MFC50 in the test on Candida albicans [1] was 32 µg/mL (≈ 95.7 µM). Also, the MFC90 in the test on Candida albicans [1] turned out to be 64 µg/mL (≈ 191 µM). Moreover, the MFC was 32 µg/mL (≈ 95.7 µM) in the test on Candida albicans [1] (setting [6]) and 16 µg/mL (≈ 47.8 µM) with Candida parapsilosis (setting [7]). In addition, the MIC was determined as 2 µg/mL (≈ 5.98 µM) in the test on Candida parapsilosis (setting [8]) and 16.6 µg/mL (≈ 49.6 µM) with Candida albicans [2] (setting [9]). The MIC50 with Candida albicans [2] (setting [10]) amounted to 16 µg/mL (≈ 47.8 µM). In addition, the MIC90 in the test on Candida albicans [2] (setting [11]) was determined as 32 µg/mL (≈ 95.7 µM).

`Clc1ccc(OC(CCn2ccnc2)c2ccc(Cl)cc2Cl)c(Cl)c1` (stereo not given): in the test on Candida albicans [1], the MFC50 is 64 µg/mL (≈ 154 µM). Besides, the MFC90 against Candida albicans [1] is 64 µg/mL (≈ 154 µM). For the same compound, the MFC in the test with Candida albicans [1] (setting [6]) and in the test on Candida parapsilosis (setting [7]) was 64 µg/mL (≈ 154 µM) each time. Further, the MIC in the test on Candida parapsilosis (setting [8]) turned out to be 8 µg/mL (≈ 19.2 µM); in the test on Candida albicans [2] (setting [9]), 51 µg/mL (≈ 123 µM). In the test on Candida albicans [2] (setting [10]), the MIC50 was 64 µg/mL (≈ 154 µM). Besides, the MIC90 in the test on Candida albicans [2] (setting [11]) was 64 µg/mL (≈ 154 µM).

Source of the values: ChEMBL document CHEMBL1157464, “1-[(3-Aryloxy-3-aryl)propyl]-1H-imidazoles, new imidazoles with potent activity against Candida albicans and dermatophytes. Synthesis, structure-activity relationship, and molecular modeling studies” (J Med Chem, 2008).
